The subject of experiment [1] is PC-3. Put plainly: Reduction in YB-1 mRNA expression in human PC3 cells after 24 hrs by RT-PCR analysis. The experiment is classed as functional, cell-based. In outline: (§1)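 PC-3, PC-3/CA-ILK, SKBR3 and SKBR3/CA-ILK cells treated 24 h in 5% FBS medium; total RNA from 1 × 10^6 cells by Trizol, 1 μg reverse-transcribed, then PCR with gene-specific primers and β-actin reference.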

The subject of experiment [2] is PC-3. Put plainly: Reduction in HER2 mRNA expression in human PC3 cells after 24 hrs by RT-PCR analysis. The experiment is classed as functional, cell-based. The method, boiled down:
as §1

Experiment [3] relates to PC-3. The experiment in a line: Induction of apoptosis in human PC3 cells assessed as late apoptotic cells at 1 uM by annexin V/PI staining (reference value: 9.8%). The class given is functional.
In experiment [4] the target is Tyrosine-protein kinase JAK2 (Homo sapiens) (UniProt O60674). The experiment in a line: Inhibition of Jak2 at 5 uM assessed as remaining activity. In outline:
(§2)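 Panel of 20 recombinant kinases, profiled by a commercial vendor.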

In experiment [5] the test system is PC-3. The experiment in a line: Reduction in EGFR mRNA expression in human PC3 cells expressing constitutively active ILK after 24 hrs by RT-PCR analysis. The class given is functional, cell-based. In outline:
as §1

Experiment [6] addresses RAC-alpha serine/threonine-protein kinase (Homo sapiens) (UniProt P31749). Put plainly: Inhibition of Akt at 5 uM assessed as remaining activity. The method, boiled down: as §2
Experiment [7] addresses Rapamycin-insensitive companion of mTOR (Homo sapiens) (UniProt Q6R327). The experiment in a line: Inhibition of mTORC2 in human MDA-MB-231 cells assessed as PKCalpha phosphorylation by Western blot analysis. The class given is cell-based. In outline:
(§3)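 Cells exposed 24 h in 5% FBS medium, final DMSO 0.1%; lysed in 1% SDS/10 mM EDTA/50 mM Tris pH 8.1, equal protein on SDS-PAGE, nitrocellulose, primary antibody 1:1000 at 4°C for 2 h, HRP secondary 1:5000, ECL detection; blots representative of three independent experiments.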
Background: In western blotting, separated proteins are transferred to a membrane and probed.

Experiment [8] relates to PC-3. Put plainly: Reduction in YB-1 mRNA expression in human PC3 cells expressing constitutively active ILK after 24 hrs by RT-PCR analysis. The class given is functional, cell-based. In outline:
as §1

Experiment [9] deals with Rapamycin-insensitive companion of mTOR (Homo sapiens) (UniProt Q6R327). Put plainly: Inhibition of mTORC2 in human MDA-MB-231 cells assessed as SGK1 phosphorylation by Western blot analysis. The class given is cell-based. In outline:
as §3

Experiment [10] has as its system PC-3. Put plainly: Reduction in HER2 concentration in human PC3 cells expressing constitutively active ILK after 24 hrs by Western blot analysis. The experiment is classed as functional, cell-based. The method, boiled down:
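PC-3 versus stable PC-3/CA-ILK, or SKBR3 versus transient SKBR3/CA-ILK (electroporation, used 48 h after), treated 24 h in 5% FBS medium; immunoblotting with ECL; representative of three experiments.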

The subject of experiment [11] is SK-BR-3. Put plainly: Reduction in YB-1 mRNA expression in human SKBR3 cells expressing constitutively active ILK after 24 hrs by RT-PCR analysis. The class given is functional, cell-based. In outline: as §1
Experiment [12] has as its system PC-3. Put plainly: Induction of apoptosis in human PC3 cells assessed as late apoptotic cells at 3 uM by annexin V/PI staining (reference value: 9.8%). The experiment is classed as functional.
Experiment [13] deals with Rapamycin-insensitive companion of mTOR (Homo sapiens) (UniProt Q6R327). Put plainly: Inhibition of mTORC2 in human PC3 cells assessed as SGK1 phosphorylation by Western blot analysis. The class given is cell-based. Particulars: PC-3. In outline:
as §3

Experiment [14] relates to PC-3. The experiment in a line: Induction of autophagy in human PC3 cells assessed as LC3-II conversion by Western blot analysis. The experiment is classed as functional, cell-based. The method, boiled down:
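PC-3 cells treated 24 h in 5% FBS medium. Lysed in 1% SDS/10 mM EDTA/50 mM Tris pH 8.1, equal protein on SDS-PAGE, primary antibody 1:1000 at 4°C for 2 h, HRP secondary, ECL detection. Read-outs PARP cleavage and LC3-II conversion; blots representative of three experiments.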

Experiment [15] concerns the target Ribosomal protein S6 kinase beta-1 (Homo sapiens) (UniProt P23443). Put plainly: Inhibition of p70S6K in human PC3 cells assessed as decrease in phosphorylated p70S6K by Western blot analysis. The experiment is classed as cell-based. As to conditions: PC-3. In outline:
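PC-3 cells (parental, or stable GFP-CA-ILK clones selected with G418 250 μg/mL and GFP sorting) exposed 24 h in 5% FBS medium; SDS lysis, immunoblot at 1:1000 primary, ECL; representative of three experiments.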

The target in experiment [16] is T1, 3-phosphoinositide-dependent protein kinase 1 (Homo sapiens) (UniProt O15530).
T1 sequence (whole entry): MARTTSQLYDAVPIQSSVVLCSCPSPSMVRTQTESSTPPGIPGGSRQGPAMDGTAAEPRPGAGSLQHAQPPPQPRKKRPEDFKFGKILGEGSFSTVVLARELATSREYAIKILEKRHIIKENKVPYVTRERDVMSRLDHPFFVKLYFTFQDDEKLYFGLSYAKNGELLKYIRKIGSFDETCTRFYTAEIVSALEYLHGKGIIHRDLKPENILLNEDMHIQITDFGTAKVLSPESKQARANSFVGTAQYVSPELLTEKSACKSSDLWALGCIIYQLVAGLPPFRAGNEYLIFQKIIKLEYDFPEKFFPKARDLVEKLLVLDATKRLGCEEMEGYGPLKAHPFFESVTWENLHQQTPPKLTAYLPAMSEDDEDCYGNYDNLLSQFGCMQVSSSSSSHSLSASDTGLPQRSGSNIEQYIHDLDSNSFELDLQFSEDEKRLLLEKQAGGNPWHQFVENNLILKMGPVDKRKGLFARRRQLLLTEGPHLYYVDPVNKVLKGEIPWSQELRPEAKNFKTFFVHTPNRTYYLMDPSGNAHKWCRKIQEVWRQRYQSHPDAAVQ
Put plainly: Inhibition of PDK2 in human PC3 cells assessed as Akt Thr-308 dephosphorylation by Western blot analysis. As to conditions: PC-3. The class given is functional, cell-based. In outline: as §3

Experiment [17] concerns SK-BR-3. The experiment in a line: Reduction in HER2 mRNA expression in human SKBR3 cells after 24 hrs by RT-PCR analysis. The experiment is classed as functional, cell-based. The method, boiled down:
as §1

Experiment [18] has as its system SK-BR-3. The experiment in a line: Reduction in YB-1 mRNA expression in human SKBR3 cells after 24 hrs by RT-PCR analysis. The experiment is classed as functional, cell-based. The method, boiled down:
as §1

Experiment [19] deals with Cyclin-dependent kinase 5/CDK5 activator 1 (Homo sapiens) (UniProt Q00535+Q15078). The experiment in a line: Inhibition of CDK5/p25 at 5 uM assessed as remaining activity. The experiment is classed as protein-complex assay. The method, boiled down:
as §2

Experiment [20] addresses Tyrosine-protein kinase ABL1 (Homo sapiens) (UniProt P00519). Put plainly: Inhibition of Abl kinase at 5 uM assessed as remaining activity. In outline: as §2
For experiment [21], the target named is Epidermal growth factor receptor (Homo sapiens) (UniProt P00533). Put plainly: Inhibition of EGFR at 5 uM assessed as remaining activity. In outline: as §2
Experiment [22] concerns the target Mast/stem cell growth factor receptor Kit (Homo sapiens) (UniProt P10721). Put plainly: Inhibition of cKit at 5 uM assessed as remaining activity.
Experiment [23] has as its system PC-3. The experiment in a line: Induction of apoptosis in human PC3 cells assessed as early apoptotic cells at 4 uM by annexin V/PI staining (reference value: 5.6%). The class given is functional.

Calls of active or inactive are those of the source. Unless noted, the calls are words filed in the database; no cut-off is given here.

Chain of Rapamycin-insensitive companion of mTOR (Homo sapiens) (Q6R327 whole entry): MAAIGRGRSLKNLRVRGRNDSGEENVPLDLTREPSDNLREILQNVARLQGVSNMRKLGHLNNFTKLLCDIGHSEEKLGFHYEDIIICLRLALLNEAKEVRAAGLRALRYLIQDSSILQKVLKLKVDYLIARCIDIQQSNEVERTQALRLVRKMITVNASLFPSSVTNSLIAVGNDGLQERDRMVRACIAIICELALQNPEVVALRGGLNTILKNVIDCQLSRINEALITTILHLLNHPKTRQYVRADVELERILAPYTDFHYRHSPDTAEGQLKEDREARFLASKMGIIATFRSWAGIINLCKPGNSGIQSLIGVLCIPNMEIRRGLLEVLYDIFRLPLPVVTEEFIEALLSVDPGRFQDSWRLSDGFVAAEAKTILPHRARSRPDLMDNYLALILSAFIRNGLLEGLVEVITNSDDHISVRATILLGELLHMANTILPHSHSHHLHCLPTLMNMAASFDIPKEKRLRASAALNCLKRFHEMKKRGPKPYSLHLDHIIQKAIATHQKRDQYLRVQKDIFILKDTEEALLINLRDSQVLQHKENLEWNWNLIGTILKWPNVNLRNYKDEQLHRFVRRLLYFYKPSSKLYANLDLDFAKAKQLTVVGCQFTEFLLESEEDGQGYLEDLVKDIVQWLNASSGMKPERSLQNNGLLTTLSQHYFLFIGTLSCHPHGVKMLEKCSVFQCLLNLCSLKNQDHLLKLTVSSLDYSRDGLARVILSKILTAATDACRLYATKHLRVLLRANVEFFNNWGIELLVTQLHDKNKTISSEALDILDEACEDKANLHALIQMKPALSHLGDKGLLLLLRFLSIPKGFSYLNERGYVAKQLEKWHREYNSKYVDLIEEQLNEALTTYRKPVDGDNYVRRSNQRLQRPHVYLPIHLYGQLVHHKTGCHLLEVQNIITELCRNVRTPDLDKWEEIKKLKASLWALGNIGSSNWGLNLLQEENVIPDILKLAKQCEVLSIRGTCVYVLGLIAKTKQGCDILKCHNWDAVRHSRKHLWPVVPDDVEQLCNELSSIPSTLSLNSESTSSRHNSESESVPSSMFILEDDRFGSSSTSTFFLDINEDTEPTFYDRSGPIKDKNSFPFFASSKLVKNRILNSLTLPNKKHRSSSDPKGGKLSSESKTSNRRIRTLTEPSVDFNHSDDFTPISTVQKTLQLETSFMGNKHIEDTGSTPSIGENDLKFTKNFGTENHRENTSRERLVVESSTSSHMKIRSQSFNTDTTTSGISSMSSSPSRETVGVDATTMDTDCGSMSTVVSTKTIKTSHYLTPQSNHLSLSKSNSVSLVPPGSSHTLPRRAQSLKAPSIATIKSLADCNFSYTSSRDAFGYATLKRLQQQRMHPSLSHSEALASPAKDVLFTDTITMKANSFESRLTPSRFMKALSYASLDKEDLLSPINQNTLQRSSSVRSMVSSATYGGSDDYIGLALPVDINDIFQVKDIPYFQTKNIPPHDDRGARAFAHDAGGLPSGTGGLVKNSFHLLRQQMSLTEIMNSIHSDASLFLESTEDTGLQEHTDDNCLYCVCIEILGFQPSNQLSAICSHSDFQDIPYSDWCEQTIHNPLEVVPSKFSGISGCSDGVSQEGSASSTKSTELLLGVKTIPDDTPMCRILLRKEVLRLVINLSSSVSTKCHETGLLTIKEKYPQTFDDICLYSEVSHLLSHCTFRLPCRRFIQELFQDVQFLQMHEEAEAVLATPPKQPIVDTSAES
Chain of Mast/stem cell growth factor receptor Kit (Homo sapiens) (P10721 whole entry): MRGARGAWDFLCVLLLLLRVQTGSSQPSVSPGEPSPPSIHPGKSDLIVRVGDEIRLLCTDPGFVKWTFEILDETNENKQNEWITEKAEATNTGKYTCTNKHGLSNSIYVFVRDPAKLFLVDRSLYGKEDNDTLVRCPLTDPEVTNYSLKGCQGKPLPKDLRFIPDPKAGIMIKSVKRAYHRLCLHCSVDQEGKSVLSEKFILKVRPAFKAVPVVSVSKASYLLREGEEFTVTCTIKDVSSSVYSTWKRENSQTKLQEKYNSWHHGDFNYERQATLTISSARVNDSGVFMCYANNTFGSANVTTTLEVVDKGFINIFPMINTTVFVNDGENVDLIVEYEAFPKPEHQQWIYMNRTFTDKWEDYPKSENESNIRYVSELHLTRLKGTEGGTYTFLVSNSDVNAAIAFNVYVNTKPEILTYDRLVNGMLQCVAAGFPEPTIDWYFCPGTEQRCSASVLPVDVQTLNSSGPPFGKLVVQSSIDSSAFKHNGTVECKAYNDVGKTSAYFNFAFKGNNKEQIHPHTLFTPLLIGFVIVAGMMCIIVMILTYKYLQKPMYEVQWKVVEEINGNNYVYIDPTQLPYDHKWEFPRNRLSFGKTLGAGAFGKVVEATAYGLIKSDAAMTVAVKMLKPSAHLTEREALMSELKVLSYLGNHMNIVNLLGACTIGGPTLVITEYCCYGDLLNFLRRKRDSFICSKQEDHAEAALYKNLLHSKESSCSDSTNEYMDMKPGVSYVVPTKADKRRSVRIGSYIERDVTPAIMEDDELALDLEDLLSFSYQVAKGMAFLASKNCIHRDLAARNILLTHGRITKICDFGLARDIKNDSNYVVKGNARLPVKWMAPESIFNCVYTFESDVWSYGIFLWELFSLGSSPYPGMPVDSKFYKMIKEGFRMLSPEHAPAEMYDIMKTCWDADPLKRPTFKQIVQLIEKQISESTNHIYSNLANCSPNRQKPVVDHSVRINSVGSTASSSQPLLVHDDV
Chain of Tyrosine-protein kinase JAK2 (Homo sapiens) (O60674 whole entry): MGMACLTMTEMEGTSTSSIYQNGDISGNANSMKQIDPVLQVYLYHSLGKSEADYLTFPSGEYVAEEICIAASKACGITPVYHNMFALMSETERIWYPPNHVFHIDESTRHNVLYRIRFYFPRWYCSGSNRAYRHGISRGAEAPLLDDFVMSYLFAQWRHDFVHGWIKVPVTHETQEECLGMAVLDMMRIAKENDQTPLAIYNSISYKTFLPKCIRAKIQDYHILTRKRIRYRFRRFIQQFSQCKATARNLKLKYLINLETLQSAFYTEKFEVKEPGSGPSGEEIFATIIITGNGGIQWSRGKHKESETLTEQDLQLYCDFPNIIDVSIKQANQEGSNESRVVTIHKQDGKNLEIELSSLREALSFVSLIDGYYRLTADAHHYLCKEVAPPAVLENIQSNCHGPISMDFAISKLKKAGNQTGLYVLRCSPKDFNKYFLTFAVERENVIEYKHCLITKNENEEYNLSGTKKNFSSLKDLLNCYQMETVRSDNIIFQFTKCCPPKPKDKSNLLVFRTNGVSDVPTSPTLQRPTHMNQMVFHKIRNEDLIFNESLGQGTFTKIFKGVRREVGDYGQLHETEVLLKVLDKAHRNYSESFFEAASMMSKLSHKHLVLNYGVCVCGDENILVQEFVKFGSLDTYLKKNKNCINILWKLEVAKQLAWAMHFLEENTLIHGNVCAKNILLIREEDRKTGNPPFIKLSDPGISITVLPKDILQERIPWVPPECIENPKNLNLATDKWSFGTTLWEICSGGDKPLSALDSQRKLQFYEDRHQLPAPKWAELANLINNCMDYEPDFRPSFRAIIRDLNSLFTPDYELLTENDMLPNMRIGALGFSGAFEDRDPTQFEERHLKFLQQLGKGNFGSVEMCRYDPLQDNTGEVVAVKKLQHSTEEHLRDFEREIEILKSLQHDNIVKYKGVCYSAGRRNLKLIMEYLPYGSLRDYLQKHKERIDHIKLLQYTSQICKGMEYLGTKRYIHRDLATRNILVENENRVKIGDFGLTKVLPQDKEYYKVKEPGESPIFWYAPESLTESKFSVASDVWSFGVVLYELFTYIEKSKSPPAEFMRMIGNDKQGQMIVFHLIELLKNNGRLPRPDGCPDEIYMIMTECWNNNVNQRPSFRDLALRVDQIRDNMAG
Chain of Tyrosine-protein kinase ABL1 (Homo sapiens) (P00519 whole entry): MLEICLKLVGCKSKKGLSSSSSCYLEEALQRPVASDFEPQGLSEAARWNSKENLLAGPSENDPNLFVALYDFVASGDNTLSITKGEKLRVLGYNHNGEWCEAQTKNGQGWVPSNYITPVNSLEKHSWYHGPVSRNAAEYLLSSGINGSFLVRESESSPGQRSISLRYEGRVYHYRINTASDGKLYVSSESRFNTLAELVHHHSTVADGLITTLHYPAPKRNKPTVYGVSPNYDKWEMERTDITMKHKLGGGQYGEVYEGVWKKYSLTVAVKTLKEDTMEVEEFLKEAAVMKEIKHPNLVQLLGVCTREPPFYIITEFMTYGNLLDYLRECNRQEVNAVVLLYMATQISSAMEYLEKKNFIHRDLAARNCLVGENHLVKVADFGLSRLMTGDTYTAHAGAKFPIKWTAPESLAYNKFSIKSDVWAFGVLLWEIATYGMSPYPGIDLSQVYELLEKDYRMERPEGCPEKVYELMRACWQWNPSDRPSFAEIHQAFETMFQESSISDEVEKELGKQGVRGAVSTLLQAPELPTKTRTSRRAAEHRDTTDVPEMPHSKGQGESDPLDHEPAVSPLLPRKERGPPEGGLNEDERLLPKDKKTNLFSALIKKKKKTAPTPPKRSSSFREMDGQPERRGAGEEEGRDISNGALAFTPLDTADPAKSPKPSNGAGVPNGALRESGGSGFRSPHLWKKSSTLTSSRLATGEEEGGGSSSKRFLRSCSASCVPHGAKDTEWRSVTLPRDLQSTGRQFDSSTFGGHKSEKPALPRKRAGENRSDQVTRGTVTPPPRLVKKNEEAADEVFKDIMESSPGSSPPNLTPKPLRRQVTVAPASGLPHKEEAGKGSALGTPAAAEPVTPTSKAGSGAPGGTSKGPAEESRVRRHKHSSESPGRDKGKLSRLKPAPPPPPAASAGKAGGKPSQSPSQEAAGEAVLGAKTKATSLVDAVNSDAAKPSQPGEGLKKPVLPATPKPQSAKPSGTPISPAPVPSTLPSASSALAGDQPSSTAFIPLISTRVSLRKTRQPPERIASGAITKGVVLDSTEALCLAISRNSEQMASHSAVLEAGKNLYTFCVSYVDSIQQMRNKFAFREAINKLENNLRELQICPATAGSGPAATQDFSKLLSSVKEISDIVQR

In the case of `CNC(=O)CCc1cc(-c2ccc(-c3ccc(C(F)(F)F)cc3)cc2)n(-c2ccc(N3CCNCC3)cc2)n1`, the Activity result was “Dose-dependent effect” in the experiment on PC-3 [1]; “Dose-dependent effect” with PC-3 [2]; 10.1% in the experiment on PC-3 [3]; 114% in experiment [4]; 88% in [6]; 14.9% in the experiment with PC-3 [12]. In addition, the Activity result is “Dose-dependent effect” in the experiment on PC-3 [14]; “Dose-dependent effect” in the experiment with SK-BR-3 [17]; “Dose-dependent effect” in the experiment on SK-BR-3 [18]; 98% in [19]; 73% in [20]; 103% in experiment [21]. In addition, the Activity was determined as 100% in experiment [22] and 25.2% in the experiment with PC-3 [23]. Further, the outcome in the experiment with PC-3 [5], in the experiment on PC-3 [8], with PC-3 [10] and with SK-BR-3 [11] was inactive. In addition, the inhibition entry in experiment [7], in [9], in experiment [13], in experiment [15] and in [16] was “inactive” in each case.

Values taken from ChEMBL document CHEMBL1828498, “Identification and characterization of a novel integrin-linked kinase inhibitor” (J Med Chem, 2011).
